Legend:
[1] = Cytotoxicity against mouse BV2 cells assessed as cell viability at 20 uM by MTT assay; type: cell-based, BV-2; details: read-out: Activity
In short: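 BV-2 cells exposed to 20 μM of each compound; viability expressed as percentage of the LPS-only treatment group; three independent experiments, mean SD.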

BV-2 = test: Antineuroinflammatory activity in mouse BV2 cells assessed as inhibition of nitric oxide production treated 30 mins before LPS challenge measured after 24 hrs by Griess reagent method; type: functional, cell-based
In short: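 Murine microglial BV-2 cells activated with LPS; NO production measured; IC50 taken as the concentration (μM) causing 50% inhibition of NO production in LPS-activated cells.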

[2] = Cytotoxicity against mouse BV2 cells assessed as cell viability by MTT assay; type: cell-based, BV-2; details: read-out: LD50 (the source's name)
In short: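 Mouse microglial BV-2 cells activated with LPS and treated with each compound at 20 μM. Viability is expressed as a percentage of the LPS-only group. Values are averages of three independent experiments, given as mean SD.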

IC50 (BV-2) | SMILES | viability at 20 µM [1] | CC50 [2]
> 200 µM | C[C@@H](CO)CC[C@H](O)[C@@H](C)[C@H]1[C@@H](O)C[C@H]2[C@@H]3CCC4=CC(=O)CC[C@]4(C)[C@H]3C[C@@H](O)[C@]12C | 93.4% | 
46.3 µM | C[C@H](CC[C@H](O)[C@@H](C)[C@H]1[C@@H](O)C[C@H]2[C@@H]3CCC4=CC(=O)CC[C@]4(C)[C@H]3C[C@@H](O)[C@]12C)CO[C@@H]1O[C@H](CO)[C@@H](O)[C@H](O)[C@H]1O | 94.8% | 
13.2 µM | C[C@@H]1CC[C@@]2(OC1)O[C@H]1C[C@H]3[C@@H]4CC[C@H]5C[C@@H](O[C@@H]6O[C@H](CO)[C@H](O[C@@H]7O[C@H](CO)[C@@H](O)[C@H](O[C@@H]8OC[C@@H](O[C@@H]9O[C@@H](C)[C@H](O)[C@@H](O)[C@H]9O)[C@H](O)[C@H]8O)[C@H]7O[C@@H]7O[C@H](CO)[C@@H](O)[C@H](O)[C@H]7O)[C@H](O)[C@H]6O)[C@H](O)C[C@]5(C)[C@H]4CC[C@]3(C)[C@H]1[C@@H]2C | 86.4% | 
14.3 µM | CNC(=N)NCCC[C@H](N)C(=O)O [TILARGININE] | 102% | 

SMILES | IC50 (BV-2) | viability at 20 µM [1] | CC50 [2]
C[C@@H]1CC[C@@]2(OC1)O[C@H]1C[C@H]3[C@@H]4CC[C@H]5C[C@@H](O[C@@H]6O[C@H](CO)[C@H](O[C@@H]7O[C@H](CO)[C@@H](O)[C@H](O)[C@H]7O)[C@H](O)[C@H]6O[C@@H]6O[C@@H](C)[C@H](O)[C@@H](O)[C@H]6O)[C@H](O)C[C@]5(C)[C@H]4CC[C@]3(C)[C@H]1[C@@H]2C | 2.7 µM | 38.9% | 3.12 µM
C[C@@H]1CC[C@@]2(OC1)O[C@H]1C[C@H]3[C@@H]4CC[C@H]5C[C@@H](O[C@@H]6O[C@H](CO)[C@H](O[C@@H]7O[C@H](CO)[C@@H](O)[C@H](O[C@@H]8OC[C@@H](O)[C@H](O)[C@H]8O)[C@H]7O[C@@H]7O[C@H](CO)[C@@H](O)[C@H](O)[C@H]7O)[C@H](O)[C@H]6O)[C@H](O)C[C@]5(C)[C@H]4CC[C@]3(C)[C@H]1[C@@H]2C | 17.7 µM | 89.6% | 
